Laboratory results reported in ChEMBL document CHEMBL1126113, “Para-substituted Phe3 deltorphin analogues: enhanced selectivity of halogenated derivatives for delta opioid receptor sites” (J Med Chem, 1992).

What was measured:
[1] = molecular target: Mu-type opioid receptor (Rattus norvegicus, UniProt P33535); assay: Binding affinity against opioid receptor mu in rats by displacing [3H]-DAGO
[2] = molecular target: Delta-type opioid receptor (Rattus norvegicus, UniProt P33533); assay: Binding affinity against opioid receptor delta in rats by displacing [3H]DPDPE
[3] = species on record: Mus musculus; assay: Concentration required to inhibit electrically induced twitch by 50% in mouse vas deferens(MVD).; format: functional
Summary of the method: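 Mouse vas deferens field-stimulated at 0.1 Hz, 1 ms, 40 V; twitch recorded with an isometric transducer. Peptide doses added to the aerated bath, with three to four washes at 10-min intervals between doses. IC50 from log-dose curves, normalized against a dermorphin or morphine standard run on each tissue.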

[4] = species on record: Cavia porcellus; assay: Concentration required to inhibit electrically induced twitch by 50% in guinea pig ileum(GPI).; format: functional

Delta-type opioid receptor, sequence (P33533 whole entry): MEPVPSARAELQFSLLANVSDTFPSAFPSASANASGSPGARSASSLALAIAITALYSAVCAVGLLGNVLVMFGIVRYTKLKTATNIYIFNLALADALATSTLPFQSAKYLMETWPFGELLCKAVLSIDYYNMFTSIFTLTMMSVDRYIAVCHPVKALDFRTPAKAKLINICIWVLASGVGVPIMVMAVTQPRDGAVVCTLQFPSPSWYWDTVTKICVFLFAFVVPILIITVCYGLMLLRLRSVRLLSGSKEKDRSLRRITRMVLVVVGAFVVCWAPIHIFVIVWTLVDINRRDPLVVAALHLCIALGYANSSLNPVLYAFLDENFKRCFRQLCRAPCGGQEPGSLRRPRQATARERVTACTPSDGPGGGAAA
Mu-type opioid receptor, sequence (P33535 whole entry): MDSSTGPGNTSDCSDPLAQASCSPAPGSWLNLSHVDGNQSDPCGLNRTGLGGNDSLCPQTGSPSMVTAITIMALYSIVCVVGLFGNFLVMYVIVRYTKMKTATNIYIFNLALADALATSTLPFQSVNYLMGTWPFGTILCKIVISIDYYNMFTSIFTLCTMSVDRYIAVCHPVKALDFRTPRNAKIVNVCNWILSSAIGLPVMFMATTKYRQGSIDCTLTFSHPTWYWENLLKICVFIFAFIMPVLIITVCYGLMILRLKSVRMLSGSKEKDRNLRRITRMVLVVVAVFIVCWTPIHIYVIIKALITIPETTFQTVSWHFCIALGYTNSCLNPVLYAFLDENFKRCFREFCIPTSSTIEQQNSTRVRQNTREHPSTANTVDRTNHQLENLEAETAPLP

Compound | Ki [1] [nM] | Ki [2] [nM] | IC50 [3] [nM] | IC50 [4] [nM]
CC(C)[C@H](NC(=O)[C@H](CC(=O)O)NC(=O)[C@H](Cc1ccc([N+](=O)[O-])cc1)NC(=O)[C@@H](C)NC(=O)[C@@H](N)Cc1ccc(O)cc1)C(=O)N[C@H](C(=O)NCC(N)=O)C(C)C | 2390 | 71.8 | 1200 | > 10000
CC(C)[C@H](NC(=O)[C@H](CC(=O)O)NC(=O)[C@H](Cc1ccc(F)cc1)NC(=O)[C@@H](C)NC(=O)[C@@H](N)Cc1ccc(O)cc1)C(=O)N[C@H](C(=O)NCC(N)=O)C(C)C | 554 | 0.51 | 3.5 | 1100
CC(C)[C@H](NC(=O)[C@H](CCC(=O)O)NC(=O)[C@H](Cc1ccc(N)cc1)NC(=O)[C@@H](C)NC(=O)[C@@H](N)Cc1ccc(O)cc1)C(=O)N[C@H](C(=O)NCC(N)=O)C(C)C | 2460 | 48.1 | 300 | > 10000
CC(C)[C@H](NC(=O)[C@H](CC(=O)O)NC(=O)[C@H](Cc1ccc(I)cc1)NC(=O)[C@@H](C)NC(=O)[C@@H](N)Cc1ccc(O)cc1)C(=O)N[C@H](C(=O)NCC(N)=O)C(C)C | 1410 | 1.62 | 17 | > 10000
CC(C)[C@H](NC(=O)[C@H](CC(=O)O)NC(=O)[C@H](Cc1ccc(Cl)cc1)NC(=O)[C@@H](C)NC(=O)[C@@H](N)Cc1ccc(O)cc1)C(=O)N[C@H](C(=O)NCC(N)=O)C(C)C | 287 | 1.58 | 0.16 | 1800
CC(C)[C@H](NC(=O)[C@H](CC(=O)O)NC(=O)[C@H](Cc1ccc(N)cc1)NC(=O)[C@@H](C)NC(=O)[C@@H](N)Cc1ccc(O)cc1)C(=O)N[C@H](C(=O)NCC(N)=O)C(C)C | 506 | 33.9 | 1100 | > 10000
CC(C)[C@H](NC(=O)[C@H](CC(=O)O)NC(=O)[C@H](Cc1ccccc1)NC(=O)[C@@H](C)NC(=O)[C@@H](N)Cc1ccc(O)cc1)C(=O)N[C@H](C(=O)NCC(N)=O)C(C)C [DELTORPHIN C] | 272 | 0.24 | 0.14 | 420
CC(C)[C@H](NC(=O)[C@H](CC(=O)O)NC(=O)[C@H](Cc1ccc(Br)cc1)NC(=O)[C@@H](C)NC(=O)[C@@H](N)Cc1ccc(O)cc1)C(=O)N[C@H](C(=O)NCC(N)=O)C(C)C | 4790 | 2.39 | 1.1 | 7000
CC(C)[C@H](NC(=O)[C@H](CCC(=O)O)NC(=O)[C@H](Cc1ccccc1)NC(=O)[C@H](C)NC(=O)[C@@H](N)Cc1ccc(O)cc1)C(=O)N[C@H](C(=O)NCC(=O)O)C(C)C [DELTORPHINE II] | – | 0.12 | 0.75 | 5200
CC(C)[C@H](NC(=O)[C@H](CCC(=O)O)NC(=O)[C@H](Cc1ccc([N+](=O)[O-])cc1)NC(=O)[C@@H](C)NC(=O)[C@@H](N)Cc1ccc(O)cc1)C(=O)N[C@H](C(=O)NCC(N)=O)C(C)C | 1430 | 101 | 430 | > 10000
